For orientation: IC50 means the concentration at which inhibition is half-maximal.

The values below come from PMC6703927 (ACS chemical neuroscience, 2019).

Assay [1] deals with T1, DAT (Rattus norvegicus, UniProt P23977). The assay can be described thus: Synaptosomal dopamine uptake assay, striatal synaptosomes. In kind it is biochemical.
The next assay has as its system DAT W84L. The following applies: cited from earlier work.
Another assay concerns hDAT Y156F. The following applies: cited from earlier work.
For another assay, the target named is hNET (Homo sapiens, UniProt P23975). Format: cell-based. To be noted: hDAT vs hNET. An outline of the steps: (§1)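 MDCK cells stably expressing hDAT, hNET or hSERT were kept in DMEM with 10% FBS, pen/strep and blasticidin (5 μg/mL) at 37 °C, 5% CO2. Radiolabeled neurotransmitter uptake ([3H]-DA, [3H]serotonin) was measured against test compound dose. Results were normalized to percent of the highest response, and IC50 was fitted by nonlinear regression from three independent experiments.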
Chain of hNET (P23975 whole entry): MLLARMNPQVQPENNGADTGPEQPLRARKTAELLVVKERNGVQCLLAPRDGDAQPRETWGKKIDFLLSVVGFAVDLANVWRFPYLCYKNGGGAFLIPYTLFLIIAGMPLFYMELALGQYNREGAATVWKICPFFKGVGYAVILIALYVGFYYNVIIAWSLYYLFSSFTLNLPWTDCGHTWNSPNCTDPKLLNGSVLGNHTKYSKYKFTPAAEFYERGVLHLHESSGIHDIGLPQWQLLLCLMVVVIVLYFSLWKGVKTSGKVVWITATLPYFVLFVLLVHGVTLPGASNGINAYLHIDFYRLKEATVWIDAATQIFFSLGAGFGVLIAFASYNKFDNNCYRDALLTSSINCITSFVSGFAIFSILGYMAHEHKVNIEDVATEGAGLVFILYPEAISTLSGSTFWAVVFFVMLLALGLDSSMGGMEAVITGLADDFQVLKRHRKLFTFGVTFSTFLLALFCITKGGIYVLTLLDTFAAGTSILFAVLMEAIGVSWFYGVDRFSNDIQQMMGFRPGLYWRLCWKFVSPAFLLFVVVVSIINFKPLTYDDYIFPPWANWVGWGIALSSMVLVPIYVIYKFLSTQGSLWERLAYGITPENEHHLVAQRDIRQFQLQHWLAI

Assay [2] concerns DAT-XC/T316C. The assay can be described thus: SCAM MTSEA-biotin biotinylation, HEK-293 cells. Format: cell-based, human. An outline of the steps: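 HEK-293 cells (Lipojet transfection) expressed HA-tagged DAT-XC/T316C. […] Streptavidin-purified biotinylated DAT was immunoblotted with anti-HA, normalized to total DAT in unpurified lysate, then to the untreated band. Eight independent experiments were run.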

Another assay deals with Y156F-DAT (Homo sapiens, UniProt Q01959, Y156F). The assay can be described thus: DA uptake inhibition assay, transfected COS-7 cells. In kind it is cell-based. In a few lines: (§2)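 COS-7 cells (DMEM, 10% FBS, pen/strep, 37 °C, 5% CO2) were transiently transfected with WT or mutant human DAT using TransIT-LT1. Dopamine uptake was measured across a dose-response of test compound. Responses were normalized, and IC50 was obtained by nonlinear regression. Means and SEM come from three independent experiments, with the mutant compared against WT-DAT.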
Chain of Y156F-DAT (Q01959 whole entry Y156F): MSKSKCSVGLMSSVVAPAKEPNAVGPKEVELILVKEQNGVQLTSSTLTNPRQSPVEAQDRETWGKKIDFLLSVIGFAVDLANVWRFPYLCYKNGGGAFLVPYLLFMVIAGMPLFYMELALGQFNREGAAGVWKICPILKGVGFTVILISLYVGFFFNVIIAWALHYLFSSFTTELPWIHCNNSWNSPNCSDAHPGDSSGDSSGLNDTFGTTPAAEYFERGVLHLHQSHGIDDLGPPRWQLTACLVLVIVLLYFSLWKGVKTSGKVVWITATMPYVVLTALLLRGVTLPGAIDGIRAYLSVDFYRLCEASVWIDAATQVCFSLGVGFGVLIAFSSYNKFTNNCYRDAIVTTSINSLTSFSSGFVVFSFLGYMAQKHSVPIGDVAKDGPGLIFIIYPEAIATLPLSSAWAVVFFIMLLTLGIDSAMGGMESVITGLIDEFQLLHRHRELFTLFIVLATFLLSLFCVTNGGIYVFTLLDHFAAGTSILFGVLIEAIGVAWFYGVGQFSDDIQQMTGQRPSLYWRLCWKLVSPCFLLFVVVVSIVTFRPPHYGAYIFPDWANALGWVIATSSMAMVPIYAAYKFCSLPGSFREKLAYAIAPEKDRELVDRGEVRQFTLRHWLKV

Assay [3] concerns the target T2, DAT-XC/W84C (Homo sapiens, UniProt Q01959, C306A/W84C).
T2 sequence (Q01959 1-620 W84C/C306A): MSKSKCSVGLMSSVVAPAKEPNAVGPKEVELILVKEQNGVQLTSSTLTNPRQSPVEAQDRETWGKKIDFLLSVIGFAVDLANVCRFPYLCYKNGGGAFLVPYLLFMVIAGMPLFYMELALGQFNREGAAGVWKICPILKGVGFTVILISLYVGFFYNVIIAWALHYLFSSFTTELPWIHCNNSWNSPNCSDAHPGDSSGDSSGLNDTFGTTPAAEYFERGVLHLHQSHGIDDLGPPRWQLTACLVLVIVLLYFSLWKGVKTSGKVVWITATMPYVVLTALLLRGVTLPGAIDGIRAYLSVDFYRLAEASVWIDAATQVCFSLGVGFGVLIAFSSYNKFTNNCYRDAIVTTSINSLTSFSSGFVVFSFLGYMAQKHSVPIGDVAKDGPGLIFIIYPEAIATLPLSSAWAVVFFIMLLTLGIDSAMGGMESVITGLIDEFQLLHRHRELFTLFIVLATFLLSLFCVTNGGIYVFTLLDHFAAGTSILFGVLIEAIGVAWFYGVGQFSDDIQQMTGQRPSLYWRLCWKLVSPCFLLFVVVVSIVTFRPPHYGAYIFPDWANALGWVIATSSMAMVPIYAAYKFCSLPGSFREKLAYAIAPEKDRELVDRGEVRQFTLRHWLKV
Description: DA uptake dose-response inhibition assay, transiently expressed DAT mutant. Format: cell-based. The following applies: W84C vs DAT-XC. An outline of the steps: (§3)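 Mutants were made by site-directed mutagenesis. Single mutants used human WT DAT as background, and double cysteine mutants used C306A-DAT (DAT-XC). DA uptake dose-response gave IC50s from three or more independent experiments. Cysteine mutant IC50s were compared with DAT-XC, and D476 mutant IC50s with DAT-WT, by paired Student's t test.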

The test system of assay [4] is DAT-XC/A372C. Description: SCAM MTSEA-biotin biotinylation, HEK-293 cells. In kind it is cell-based, human.
Another assay addresses Y335A-DAT (Homo sapiens, UniProt Q01959, Y335A). Description: DA uptake inhibition assay, transfected COS-7 cells. In kind it is cell-based. An outline of the steps:
as §2

In assay [5] the target is T2, DAT-XC/W84C. The assay can be described thus: SCAM MTSEA-biotin biotinylation, HEK-293 cells. In kind it is cell-based.
Assay [6] deals with DAT cysteine mutant D385C. The assay can be described thus: SCAM MTSEA-biotin biotinylation, HEK-293 cells. To be noted: 20 μM KM822 coincubation. Format: cell-based, human. An outline of the steps:
(§4)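 SCAM used HEK-293 cells (Lipojet transfection) expressing N-terminally HA-tagged cysteine mutants on the C306A background. Cells were incubated with test compound (20 μM) before MTSEA-biotin labeling. Biotinylated DAT was pulled down on streptavidin beads and immunoblotted with anti-HA antibody. It was normalized to total DAT from unpurified lysates, then to the untreated band.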

Assay [7] concerns DAT cysteine mutant R544C. The assay can be described thus: SCAM MTSEA-biotin biotinylation, HEK-293 cells. Format: cell-based, human. The following applies: 20 μM KM822 coincubation. In a few lines:
as §4

A further assay concerns the target WT-DAT (Homo sapiens, UniProt Q01959). Description: DA uptake inhibition assay, transfected COS-7 cells. In kind it is cell-based. The following applies: read-out: IC50 DA uptake inhibition; WT-DAT transfected COS-7 cells.
The subject of the next assay is DAT mutant D385C. Description: DA uptake dose-response inhibition assay, transiently expressed DAT mutant. Format: cell-based, human. The following applies: D385C vs DAT-XC. An outline of the steps: as §3
In assay [8] the target is T1, DAT. The assay can be described thus: Ex vivo slice fast scan cyclic voltammetry, Nucleus accumbens. The following applies: 50 μM KM822, NAc slices. In a few lines: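 Rats were anesthetized with 2.5% isoflurane for 3 min and decapitated, and coronal NAc slices were cut into oxygenated ACSF (pH 7.4). After 30 min recovery at room temperature, slices were recorded at 32 °C by carbon-fiber microelectrode. Single pulses (400 μA, 4 ms, monophasic) were given every 3 min until baseline stabilized over three stimulations.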

A further assay has as its system DAT mutant D476N. The assay can be described thus: DA uptake dose-response inhibition assay, transiently expressed DAT mutant. In kind it is cell-based, human. To be noted: D476N vs DAT-WT. In a few lines:
as §3

The test system of assay [9] is DAT cysteine mutant T473C. Description: SCAM MTSEA-biotin biotinylation, HEK-293 cells. To be noted: 20 μM KM822 coincubation. In kind it is cell-based, human. An outline of the steps:
as §4

For another assay, the target named is hSERT (Homo sapiens, UniProt P31645). In kind it is cell-based. To be noted: hDAT vs SERT. In a few lines:
as §1

Another assay relates to wild type DAT. Description: [3H]-DA uptake kinetic assay, transiently transfected COS-7 cells. Format: cell-based, human. To be noted: for Vmax of dopamine uptake: vehicle 71.5 ± 6.12. An outline of the steps:
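WT human DAT was transiently expressed in COS-7 cells (TransIT-LT1). [3H]-dopamine saturation uptake was run with vehicle, 1 μM or 5 μM test compound. Vmax and Km were obtained from a Michaelis-Menten nonlinear regression fit. Figure data and kinetic constants are averaged over four independent experiments.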

The test system of a further assay is DAT Y335A. The following applies: cited from earlier work.
For assay [10], the system named is DAT-XC/T316C. To be noted: DAT-XC/T316C in the presence of cocaine; cited from earlier work.
Assay [11] relates to DAT-XC/A372C. To be noted: DAT-XC/A372C treated with cocaine; cited from earlier work.

T1 sequence (P23977 whole entry): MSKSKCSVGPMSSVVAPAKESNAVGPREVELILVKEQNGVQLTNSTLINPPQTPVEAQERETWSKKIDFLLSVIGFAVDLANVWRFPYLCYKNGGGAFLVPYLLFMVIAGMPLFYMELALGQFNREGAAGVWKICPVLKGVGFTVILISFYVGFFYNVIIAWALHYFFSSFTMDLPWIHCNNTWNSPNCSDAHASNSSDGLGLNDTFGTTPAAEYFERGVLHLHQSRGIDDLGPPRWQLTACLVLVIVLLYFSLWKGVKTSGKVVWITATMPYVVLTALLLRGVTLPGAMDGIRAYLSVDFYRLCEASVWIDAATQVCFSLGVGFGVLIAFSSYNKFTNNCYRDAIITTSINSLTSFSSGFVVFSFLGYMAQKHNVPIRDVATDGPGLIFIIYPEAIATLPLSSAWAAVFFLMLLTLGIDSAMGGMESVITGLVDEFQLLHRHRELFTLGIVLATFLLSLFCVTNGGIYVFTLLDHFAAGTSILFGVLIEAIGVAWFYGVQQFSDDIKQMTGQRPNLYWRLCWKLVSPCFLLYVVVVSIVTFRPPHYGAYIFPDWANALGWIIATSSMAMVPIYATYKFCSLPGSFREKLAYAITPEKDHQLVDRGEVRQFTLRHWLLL
Chain of Y335A-DAT (Q01959 whole entry Y335A): as the sequence (Q01959 whole entry Y156F) above, with F156Y, Y335A counted along it
Chain of WT-DAT (Q01959 whole entry): as the sequence (Q01959 whole entry Y156F) above, with F156Y counted along it
Chain of hSERT (P31645 whole entry): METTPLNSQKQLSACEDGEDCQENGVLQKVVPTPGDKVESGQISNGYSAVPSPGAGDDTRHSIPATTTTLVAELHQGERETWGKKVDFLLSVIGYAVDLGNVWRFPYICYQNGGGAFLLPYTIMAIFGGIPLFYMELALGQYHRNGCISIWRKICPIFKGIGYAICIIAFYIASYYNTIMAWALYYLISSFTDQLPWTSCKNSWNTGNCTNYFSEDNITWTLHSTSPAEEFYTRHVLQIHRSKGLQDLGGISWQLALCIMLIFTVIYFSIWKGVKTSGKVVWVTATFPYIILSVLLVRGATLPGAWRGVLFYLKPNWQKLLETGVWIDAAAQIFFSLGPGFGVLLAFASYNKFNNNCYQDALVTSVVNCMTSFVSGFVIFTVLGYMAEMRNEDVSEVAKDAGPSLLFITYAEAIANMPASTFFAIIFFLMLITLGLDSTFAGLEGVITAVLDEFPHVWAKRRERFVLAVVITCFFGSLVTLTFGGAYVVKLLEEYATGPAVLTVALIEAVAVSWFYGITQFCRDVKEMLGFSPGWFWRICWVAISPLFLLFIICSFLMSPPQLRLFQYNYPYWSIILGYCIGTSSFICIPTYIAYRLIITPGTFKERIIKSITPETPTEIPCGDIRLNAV

On to `Fc1ccc(C(OCCN2CCN(CCCc3ccccc3)CC2)c2ccc(F)cc2)cc1` [GBR12909], for which the “total DA uptake in striatal synaptosomes” value on DAT [1] (1 μM GBR12909) is given as “significantly blocked”. In addition, the “change of apparent potency in W84 to leucine mutant” value (shortened to “change of apparent potency in W84”) with DAT W84L was “decrease in apparent potency”.
Consider `CCCCN1[C@@H]2CC[C@H]1CC(OC(c1ccc(F)cc1)c1ccc(F)cc1)C2` (some centres unmarked) [JHW-007], for which the “potency change by Y156F mutation” value with hDAT Y156F was “significantly reduced”.
Consider `CCc1ccc2[nH]c3nc(SCCNS(=O)(=O)c4ccc(NC(C)=O)cc4)nnc3c2c1` [KM822], for which the “potency for hDAT transport inhibition higher than for hNET” value at hNET came to 30 folds. In addition, the “effect on MTSEA-biotin labeling” value in the assay on DAT-XC/T316C [2] (20 μM KM822) is “increased”; with DAT-XC/A372C [4] (20 μM KM822), “no significant change”. Also, on Y156F-DAT (COS-7 cells), the “potency in Y156F-DAT mutant as compared to WT-DAT” value is “unchanged”. Also, the concentration for half-maximal inhibition (IC50) on Y156F-DAT (read-out: IC50 DA uptake inhibition, Y156F-DAT transfected COS-7 cells) was 3.3 ± 0.45 µM; at Y335A-DAT (read-out: IC50 DA uptake inhibition, Y335A-DAT transfected COS-7 cells), 12.8 ± 1.4 µM; on WT-DAT, 3.8 ± 0.88 µM. In addition, the “change of potency in mutant” value on DAT-XC/W84C [3] is on record as “increase in potency”. The “potency reduction in Y335A mutant vs WT-DAT” value on Y335A-DAT (COS-7 cells) is 3 fold. Further, the “effect on MTSEA-biotin biotinylation” value on DAT-XC/W84C [5] (20 μM KM822 coincubation) is on record as “significantly decreased”; in assay [6] it was “no effect”; in [7], “no effect”; in assay [9] it was “no effect”. Further, the “change of apparent potency in mutant” value with DAT mutant D385C and in the assay with DAT mutant D476N was “lowered” throughout. Also, the “effect on stimulated DA release / cocaine-induced changes in DA release” value on DAT [8] is recorded as “did not affect”. The “effect on cocaine-induced inhibition of DA uptake (app Km)” value at DAT [8] (cumulative cocaine, significant at 30 μM cocaine) is reported as “significantly reduced”. Besides, the “potency for hDAT transport inhibition higher than for SERT” value at hSERT came to 50 folds. Further, the “Vmax of dopamine uptake” value in the assay with wild type DAT (in the presence of 1 μM KM822) was determined as 65.8 ± 8.71 μmol/min/well; with wild type DAT (in the presence of 5 μM KM822) it was 57.9 ± 4.15 μmol/min/well. In addition, in the assay on wild type DAT (uptake kinetics), the “manner of dopamine uptake inhibition” value is given as “noncompetitive”.
Turning to `NC(=O)C[S@+]([O-])C(c1ccccc1)c1ccccc1` [S-modafinil], the “potency change by Y156F mutation” value in the assay on hDAT Y156F is “significantly reduced”.
Take `CN1[C@@H]2CC[C@H]1C[C@@H](OC(c1ccccc1)c1ccccc1)C2` [benztropine]: the “change of apparent potency in W84” value in the assay with DAT W84L is recorded as “decrease in apparent potency”.
`COC(=O)[C@H]1[C@@H](OC(=O)c2ccccc2)C[C@@H]2CC[C@H]1N2C` [cocaine]: the results for the “effect on MTSEA-biotin labeling” value in the assay with DAT-XC/T316C [2] (100 μM cocaine), with DAT-XC/A372C [4] (100 μM cocaine) and on DAT-XC/W84C [5] (100 μM cocaine coincubation) were “increased labeling”, “no change in labeling” and “not affected”, respectively. Also, the “total DA uptake in striatal synaptosomes” value on DAT [1] (100 μM cocaine) is given as “significantly blocked”. Also, the “change of apparent potency in W84” value with DAT W84L is given as “increased apparent potency”. Further, the “potency change by Y335A mutation” value in the assay on DAT Y335A is on record as “markedly impairs”. For the same molecule, the entries for the “labeling with a maleimide-based biotin molecule” value in the assay on DAT-XC/T316C [10] and in the assay with DAT-XC/A372C [11] were “increased labeling” and “no change in labeling”, respectively. In addition, the “binding affinity change by Y156F mutation” value in the assay with hDAT Y156F is on record as “unaffected”.
